Assay results reported in ChEMBL document CHEMBL2176996, “Synthesis and structure-affinity relationships of selective high-affinity 5-HT(4) receptor antagonists: application to the design of new potential single photon emission computed tomography tracers” (J Med Chem, 2012).
Calls of active or inactive are those of the source. No cut-off for these calls is given here.

Tests used:
[1] = biological target: 5-hydroxytryptamine receptor 4 (Cavia porcellus) (UniProt O70528); test: Displacement of [3H]GR113808 from 5HT4R in guinea pig striatal membranes at 10 nM; type: cell membranes; conditions: Striatum, Membrane
5-hydroxytryptamine receptor 4 (Cavia porcellus), sequence (O70528 whole entry): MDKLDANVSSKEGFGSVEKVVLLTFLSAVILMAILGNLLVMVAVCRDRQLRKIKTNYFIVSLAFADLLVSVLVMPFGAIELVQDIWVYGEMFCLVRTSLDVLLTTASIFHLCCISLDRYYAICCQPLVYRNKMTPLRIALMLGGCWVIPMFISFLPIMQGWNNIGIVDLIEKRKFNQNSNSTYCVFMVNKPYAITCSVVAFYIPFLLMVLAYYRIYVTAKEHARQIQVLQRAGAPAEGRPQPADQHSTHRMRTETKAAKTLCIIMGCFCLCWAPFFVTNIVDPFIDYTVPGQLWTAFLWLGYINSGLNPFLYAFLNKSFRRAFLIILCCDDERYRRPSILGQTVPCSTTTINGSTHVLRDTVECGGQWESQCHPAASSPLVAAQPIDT
Summary of the method: (§1)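 Native 5-HT4R in male guinea pig striatal membranes (HEPES 50 mM pH 7.4); 600 µg membrane incubated in duplicate with [3H]GR 113808 at 0.1 nM final, 37 °C, 30 min; filtration on PEI-soaked GF/B filters, cold buffer washes.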

[2] = biological target: 5-hydroxytryptamine receptor 4 (Cavia porcellus) (UniProt O70528); test: Displacement of [3H]GR113808 from 5HT4R in guinea pig striatal membranes at 1 uM; type: cell membranes; conditions: Striatum, Membrane; summary of the method: as §1
[3] = biological target: 5-hydroxytryptamine receptor 4 (Cavia porcellus, UniProt O70528); test: Displacement of [3H]GR113808 from 5HT4R in guinea pig striatal membranes; type: cell membranes, Striatum, Membrane
5-hydroxytryptamine receptor 4 (Cavia porcellus, UniProt O70528), sequence (O70528 whole entry): as above

[4] = biological target: 5-hydroxytryptamine receptor 2B (Homo sapiens, UniProt P41595); test: Binding affinity to human 5HT2B by Cerep protocol based assay
5-hydroxytryptamine receptor 2B, sequence (P41595 whole entry): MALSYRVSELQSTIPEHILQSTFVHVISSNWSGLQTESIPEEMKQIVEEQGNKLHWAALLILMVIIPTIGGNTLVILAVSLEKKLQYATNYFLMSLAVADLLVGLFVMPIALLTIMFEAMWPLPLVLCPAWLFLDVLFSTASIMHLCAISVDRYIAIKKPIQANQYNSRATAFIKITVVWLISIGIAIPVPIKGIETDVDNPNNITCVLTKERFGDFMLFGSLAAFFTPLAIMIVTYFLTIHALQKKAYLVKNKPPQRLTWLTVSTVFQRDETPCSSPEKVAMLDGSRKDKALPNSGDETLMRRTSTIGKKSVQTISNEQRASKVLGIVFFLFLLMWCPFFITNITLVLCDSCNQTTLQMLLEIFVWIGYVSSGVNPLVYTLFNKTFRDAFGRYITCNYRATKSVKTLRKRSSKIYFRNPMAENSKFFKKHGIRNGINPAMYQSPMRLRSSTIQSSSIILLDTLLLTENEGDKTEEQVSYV

[5] = biological target: T1, 5-hydroxytryptamine receptor 4 (Homo sapiens, UniProt Q13639)
T1 sequence (Q13639 whole entry): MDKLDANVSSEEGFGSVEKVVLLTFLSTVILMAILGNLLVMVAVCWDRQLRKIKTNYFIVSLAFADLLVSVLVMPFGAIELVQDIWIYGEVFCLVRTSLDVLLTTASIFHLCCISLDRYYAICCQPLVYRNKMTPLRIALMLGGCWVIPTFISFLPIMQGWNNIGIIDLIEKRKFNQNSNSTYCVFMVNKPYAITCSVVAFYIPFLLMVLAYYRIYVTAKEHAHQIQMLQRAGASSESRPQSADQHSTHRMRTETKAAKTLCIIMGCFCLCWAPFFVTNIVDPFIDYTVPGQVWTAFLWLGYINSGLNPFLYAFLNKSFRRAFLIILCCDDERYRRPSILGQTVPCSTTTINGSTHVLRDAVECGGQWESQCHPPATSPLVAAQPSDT

[6] = biological target: 5-hydroxytryptamine receptor 1E (Homo sapiens, UniProt P28566); test: Binding affinity to human 5HT1E by Cerep protocol based assay
5-hydroxytryptamine receptor 1E, sequence (P28566 whole entry): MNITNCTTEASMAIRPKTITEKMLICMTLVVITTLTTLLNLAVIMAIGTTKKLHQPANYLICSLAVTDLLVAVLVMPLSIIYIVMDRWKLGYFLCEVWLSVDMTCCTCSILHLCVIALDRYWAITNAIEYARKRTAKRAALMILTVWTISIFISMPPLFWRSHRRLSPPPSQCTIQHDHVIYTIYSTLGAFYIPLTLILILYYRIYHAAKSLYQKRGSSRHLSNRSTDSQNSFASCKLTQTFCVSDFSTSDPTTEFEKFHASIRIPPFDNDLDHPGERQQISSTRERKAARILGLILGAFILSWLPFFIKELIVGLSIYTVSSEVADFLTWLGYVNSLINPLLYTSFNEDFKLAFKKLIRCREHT

[7] = biological target: 5-hydroxytryptamine receptor 7 (Homo sapiens, UniProt P34969); test: Binding affinity to human 5HT7 by Cerep protocol based assay
5-hydroxytryptamine receptor 7, sequence (P34969 whole entry): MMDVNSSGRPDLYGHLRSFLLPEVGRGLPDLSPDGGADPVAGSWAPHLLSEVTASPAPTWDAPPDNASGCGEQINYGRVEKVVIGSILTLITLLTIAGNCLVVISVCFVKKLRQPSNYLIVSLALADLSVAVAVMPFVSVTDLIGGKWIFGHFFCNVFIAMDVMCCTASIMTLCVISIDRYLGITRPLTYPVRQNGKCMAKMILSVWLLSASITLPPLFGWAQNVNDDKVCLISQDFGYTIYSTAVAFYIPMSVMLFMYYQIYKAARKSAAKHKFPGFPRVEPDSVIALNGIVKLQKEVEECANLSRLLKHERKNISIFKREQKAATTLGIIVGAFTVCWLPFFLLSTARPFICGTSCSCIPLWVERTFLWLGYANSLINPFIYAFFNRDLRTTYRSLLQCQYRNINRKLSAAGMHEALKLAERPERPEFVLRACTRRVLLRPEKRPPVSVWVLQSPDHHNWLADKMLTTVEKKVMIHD

[8] = biological target: 5-hydroxytryptamine receptor 6 (Homo sapiens, UniProt P50406); test: Binding affinity to human 5HT6 by Cerep protocol based assay
5-hydroxytryptamine receptor 6, sequence (P50406 whole entry): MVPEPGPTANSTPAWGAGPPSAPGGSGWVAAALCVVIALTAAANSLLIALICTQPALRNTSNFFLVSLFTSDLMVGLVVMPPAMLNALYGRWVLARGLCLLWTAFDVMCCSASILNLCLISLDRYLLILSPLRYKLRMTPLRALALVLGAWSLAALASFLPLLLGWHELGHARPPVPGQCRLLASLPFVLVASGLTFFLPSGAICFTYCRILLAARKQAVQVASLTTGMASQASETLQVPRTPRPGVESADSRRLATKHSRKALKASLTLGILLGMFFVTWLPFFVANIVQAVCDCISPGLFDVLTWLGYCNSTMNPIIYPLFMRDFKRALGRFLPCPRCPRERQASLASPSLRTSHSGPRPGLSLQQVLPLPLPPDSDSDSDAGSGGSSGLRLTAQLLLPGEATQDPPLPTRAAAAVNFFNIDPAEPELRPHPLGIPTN

[9] = biological target: 5-hydroxytryptamine receptor 1B (Homo sapiens, UniProt P28222); test: Binding affinity to human 5HT1B by Cerep protocol based assay
5-hydroxytryptamine receptor 1B, sequence (P28222 whole entry): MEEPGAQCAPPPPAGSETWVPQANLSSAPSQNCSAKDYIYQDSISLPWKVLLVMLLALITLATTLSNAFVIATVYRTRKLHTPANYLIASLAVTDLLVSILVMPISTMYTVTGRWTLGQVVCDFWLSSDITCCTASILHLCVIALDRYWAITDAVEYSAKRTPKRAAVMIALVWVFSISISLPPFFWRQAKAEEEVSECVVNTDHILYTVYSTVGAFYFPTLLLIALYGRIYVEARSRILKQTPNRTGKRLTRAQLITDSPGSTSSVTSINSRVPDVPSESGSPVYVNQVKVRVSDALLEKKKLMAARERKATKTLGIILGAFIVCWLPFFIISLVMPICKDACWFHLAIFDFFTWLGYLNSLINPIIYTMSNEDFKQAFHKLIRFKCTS

[10] = biological target: T1, 5-hydroxytryptamine receptor 4; test: Displacement of [3H]GR113808 from human recombinant 5HT4R expressed in HEK293T cells; type: cell-based, HEK-293T
[11] = biological target: 5-hydroxytryptamine receptor 2A (Homo sapiens, UniProt P28223); test: Binding affinity to human 5HT2A by Cerep protocol based assay
5-hydroxytryptamine receptor 2A, sequence (P28223 whole entry): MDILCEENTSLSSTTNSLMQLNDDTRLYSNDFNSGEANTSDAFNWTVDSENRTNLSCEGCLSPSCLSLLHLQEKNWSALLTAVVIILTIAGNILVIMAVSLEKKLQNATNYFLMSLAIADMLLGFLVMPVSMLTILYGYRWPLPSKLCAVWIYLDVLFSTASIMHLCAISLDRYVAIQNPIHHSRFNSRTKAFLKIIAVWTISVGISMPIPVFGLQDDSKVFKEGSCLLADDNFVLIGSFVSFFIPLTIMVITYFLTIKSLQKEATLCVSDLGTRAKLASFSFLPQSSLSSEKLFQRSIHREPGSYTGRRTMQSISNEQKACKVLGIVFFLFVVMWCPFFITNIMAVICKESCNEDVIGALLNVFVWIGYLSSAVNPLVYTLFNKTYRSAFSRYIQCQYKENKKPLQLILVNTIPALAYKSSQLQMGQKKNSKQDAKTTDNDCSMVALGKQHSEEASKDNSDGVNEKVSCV

[12] = biological target: 5-hydroxytryptamine receptor 5A (Homo sapiens, UniProt P47898); test: Binding affinity to human 5HT5A by Cerep protocol based assay
5-hydroxytryptamine receptor 5A, sequence (P47898 whole entry): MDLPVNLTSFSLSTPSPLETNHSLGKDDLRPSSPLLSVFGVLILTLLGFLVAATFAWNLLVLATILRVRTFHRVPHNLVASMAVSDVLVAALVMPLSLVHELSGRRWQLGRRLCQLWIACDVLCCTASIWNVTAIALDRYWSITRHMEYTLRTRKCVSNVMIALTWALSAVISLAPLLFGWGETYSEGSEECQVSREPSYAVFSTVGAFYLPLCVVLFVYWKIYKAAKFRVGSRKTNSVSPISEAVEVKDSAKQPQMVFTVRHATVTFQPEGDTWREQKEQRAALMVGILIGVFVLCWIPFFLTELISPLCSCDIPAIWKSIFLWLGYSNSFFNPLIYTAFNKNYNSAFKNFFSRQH

[13] = biological target: 5-hydroxytryptamine receptor 1D (Homo sapiens, UniProt P28221); test: Binding affinity to human 5HT1D by Cerep protocol based assay
5-hydroxytryptamine receptor 1D, sequence (P28221 whole entry): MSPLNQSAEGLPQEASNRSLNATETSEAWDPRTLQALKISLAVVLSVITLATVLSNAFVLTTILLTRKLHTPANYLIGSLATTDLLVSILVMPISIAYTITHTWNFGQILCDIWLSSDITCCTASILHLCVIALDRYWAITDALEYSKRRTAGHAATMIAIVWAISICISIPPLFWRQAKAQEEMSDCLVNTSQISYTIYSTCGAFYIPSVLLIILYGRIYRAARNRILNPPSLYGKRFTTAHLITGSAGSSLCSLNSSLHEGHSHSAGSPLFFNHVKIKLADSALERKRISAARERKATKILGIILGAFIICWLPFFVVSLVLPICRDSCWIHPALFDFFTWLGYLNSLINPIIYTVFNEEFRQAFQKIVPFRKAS

[14] = biological target: T2, 5-hydroxytryptamine receptor 1A (Homo sapiens, UniProt P08908); test: Binding affinity to human 5HT1A by Cerep protocol based assay
T2 sequence (P08908 whole entry): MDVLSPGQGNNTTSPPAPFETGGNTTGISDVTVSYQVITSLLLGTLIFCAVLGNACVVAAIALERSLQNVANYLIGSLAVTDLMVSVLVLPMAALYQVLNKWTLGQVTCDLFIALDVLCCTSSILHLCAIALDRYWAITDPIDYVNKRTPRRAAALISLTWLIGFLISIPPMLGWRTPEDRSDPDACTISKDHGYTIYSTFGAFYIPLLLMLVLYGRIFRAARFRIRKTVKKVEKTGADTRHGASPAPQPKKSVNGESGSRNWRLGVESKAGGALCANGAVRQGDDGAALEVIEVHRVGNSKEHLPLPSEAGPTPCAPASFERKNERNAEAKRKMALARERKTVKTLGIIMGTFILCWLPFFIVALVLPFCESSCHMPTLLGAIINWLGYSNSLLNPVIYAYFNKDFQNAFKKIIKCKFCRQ

[15] = biological target: T3, 5-hydroxytryptamine receptor 2C (Homo sapiens, UniProt P28335); test: Binding affinity to human 5HT2C by Cerep protocol based assay
T3 sequence (P28335 whole entry): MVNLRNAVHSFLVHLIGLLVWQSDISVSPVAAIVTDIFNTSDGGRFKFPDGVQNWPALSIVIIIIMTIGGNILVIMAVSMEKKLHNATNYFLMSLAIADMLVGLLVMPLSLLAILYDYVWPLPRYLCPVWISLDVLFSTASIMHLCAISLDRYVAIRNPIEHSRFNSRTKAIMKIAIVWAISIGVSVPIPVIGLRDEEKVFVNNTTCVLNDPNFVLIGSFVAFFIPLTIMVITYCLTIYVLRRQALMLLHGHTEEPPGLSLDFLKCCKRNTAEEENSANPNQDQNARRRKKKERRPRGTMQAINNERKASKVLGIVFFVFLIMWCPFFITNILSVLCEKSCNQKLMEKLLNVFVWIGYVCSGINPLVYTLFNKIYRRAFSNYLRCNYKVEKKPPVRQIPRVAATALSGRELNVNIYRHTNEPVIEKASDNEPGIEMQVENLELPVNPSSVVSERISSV

[16] = biological target: T4, 5-hydroxytryptamine receptor 3A (Homo sapiens, UniProt P46098); test: Binding affinity to human 5HT3 by Cerep protocol based assay
T4 sequence (P46098 whole entry): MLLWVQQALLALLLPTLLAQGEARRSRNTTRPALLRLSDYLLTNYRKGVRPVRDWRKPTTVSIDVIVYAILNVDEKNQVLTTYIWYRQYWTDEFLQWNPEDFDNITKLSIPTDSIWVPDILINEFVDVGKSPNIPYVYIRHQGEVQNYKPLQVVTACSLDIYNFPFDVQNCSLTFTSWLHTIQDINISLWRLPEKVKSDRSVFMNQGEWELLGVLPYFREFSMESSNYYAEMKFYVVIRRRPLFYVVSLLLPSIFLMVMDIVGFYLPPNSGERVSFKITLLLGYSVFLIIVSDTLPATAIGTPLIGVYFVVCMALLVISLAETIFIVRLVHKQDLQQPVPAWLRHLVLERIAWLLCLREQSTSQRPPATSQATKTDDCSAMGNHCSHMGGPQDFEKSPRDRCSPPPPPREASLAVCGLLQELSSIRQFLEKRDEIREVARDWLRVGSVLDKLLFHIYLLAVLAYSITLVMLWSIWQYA

[17] = biological target: 5-hydroxytryptamine receptor 4 (Rattus norvegicus) (UniProt Q62758); test: Displacement of [125I]SB 207710 from 5HT4R in rat brain cortex at 10 pM incubated for 30 mins by autoradiography; type: tissue-based
5-hydroxytryptamine receptor 4 (Rattus norvegicus), sequence (Q62758 whole entry): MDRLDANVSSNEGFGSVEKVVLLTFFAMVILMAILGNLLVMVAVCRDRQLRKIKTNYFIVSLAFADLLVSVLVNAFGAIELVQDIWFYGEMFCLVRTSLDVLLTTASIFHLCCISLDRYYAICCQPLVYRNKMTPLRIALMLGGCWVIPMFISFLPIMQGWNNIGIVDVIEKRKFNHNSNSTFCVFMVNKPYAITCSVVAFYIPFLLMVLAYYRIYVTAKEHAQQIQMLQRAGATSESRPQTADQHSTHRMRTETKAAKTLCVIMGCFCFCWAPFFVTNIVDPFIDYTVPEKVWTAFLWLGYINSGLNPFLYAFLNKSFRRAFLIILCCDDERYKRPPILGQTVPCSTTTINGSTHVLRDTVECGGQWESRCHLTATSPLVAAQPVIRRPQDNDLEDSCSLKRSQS
Summary of the method: (§2)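 Frozen rat brain coronal sections (striatum/accumbens level) preincubated 5 min in 50 mM Tris-HCl pH 7.4, then incubated 30 min at room temperature with 100 pM [125I]1 plus competitor (1, 10, 100, 1000 pM). Three 5-min ice-cold buffer washes and a water dip, then drying; phosphorimaging after overnight exposure.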

Mus musculus [18] = test: In-vivo displacement of [125I]SB 207710 from 5HT4R in mouse brain hemispheres at 50 ug/kg, iv by autoradiography; type: functional, organism-based
Summary of the method: (§3)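 One mouse dosed intravenously with saline carrying competitor at 50 µg/kg together with 30 µCi [125I]1 (146 Ci/mmol). CO2 sacrifice; 20 µm cryosections taken from 5-HT4R-rich regions (striatum, accumbens nucleus, olfactory tubercles), exposed overnight on phosphorimaging plates and scanned.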

[19] = biological target: 5-hydroxytryptamine receptor 4 (Rattus norvegicus) (UniProt Q62758); test: Displacement of [125I]SB 207710 from 5HT4R in rat brain cortex at 1 nM incubated for 30 mins by autoradiography; type: tissue-based; summary of the method: as §2
Mus musculus [20] = test: In-vivo displacement of [125I]SB 207710 from 5HT4R in mouse olfactory tubercles at 50 ug/kg, iv by autoradiography; type: functional, organism-based; conditions: Olfactory tubercle; summary of the method: as §3
[21] = biological target: T1, 5-hydroxytryptamine receptor 4; test: Displacement of radioligand from human 5HT4R by Cerep protocol based assay
[22] = biological target: T1, 5-hydroxytryptamine receptor 4; remark: listed apart in the source

Structure (SMILES): CCCN1CCC(COc2nc3c(C)cccc3c3ccccc23)CC1
- inhibition [1]: 0%
- inhibition [2]: 100%
- Ki [3]: 100 nM

Structure (SMILES): CCCN1CCC(COc2nc3ccccc3c3ccccc23)CC1
- Ki [3]: 51.5 nM

Structure (SMILES): CCCN1CCC(COc2nc3ccc(Cl)cc3c3ccccc23)CC1
- inhibition [1]: 0%
- inhibition [2]: 27%

Structure (SMILES): CCCN1CCC(COc2nc3c(OC)cccc3c3ccccc23)CC1
- Ki [4]: 29.3 nM
- EC50 [5]: 79.4 nM
- Ki [6]: > 10000 nM
- Ki [7]: 3470 nM
- inhibition [1]: 22%
- Ki [8]: > 10000 nM
- Ki [9]: > 10000 nM
- Ki [10]: 17 nM
- Ki [11]: 5960 nM
- inhibition [2]: 100%
- Ki [12]: > 10000 nM
- Ki [3]: 35 nM
- Ki [13]: 2570 nM
- Ki [14]: > 10000 nM
- Ki [15]: > 10000 nM
- Ki [16]: > 10000 nM

Structure (SMILES): CCCN1CCC(COc2nc3ccc(F)cc3c3ccccc23)CC1
- inhibition [1]: 0%
- inhibition [2]: 47%

Structure (SMILES): CCCN1CCC(COc2nc3ccc(C)cc3c3ccccc23)CC1
- Ki [3]: 246 nM

Structure (SMILES): CCCN1CCC(COc2nc3c(Cl)cccc3c3ccccc23)CC1
- EC50 [5]: 251 nM
- inhibition [1]: 24%
- Ki [10]: 5 nM
- inhibition [2]: 100%
- Ki [3]: 21.9 nM

Structure (SMILES): CCCN1CCC(COc2nc3c(I)cccc3c3ncccc23)CC1
- Ki [11]: 1820 nM
- Ki [14]: 5630 nM

Structure (SMILES): CCCN1CCC(COc2nc3ccccc3c3cccc(F)c23)CC1
- Ki [3]: 21.6 nM

Structure (SMILES): CCCN1CCC(COc2nc3cc(F)ccc3c3ccccc23)CC1
- Ki [10]: 33 nM
- Ki [3]: 101 nM

Structure (SMILES): CCCN1CCC(COc2nc3cc(OC)ccc3c3ccccc23)CC1
- Ki [3]: 1900 nM

Structure (SMILES): CCCN1CCC(COc2nc3ccccc3c3ccc(OC)cc23)CC1
- inhibition [1]: 0%
- inhibition [2]: 85%

Structure (SMILES): CCCN1CCC(COc2nc3ccccc3c3ncccc23)CC1
- Ki [4]: 627 nM
- EC50 [5]: 10 nM
- Ki [6]: > 10000 nM
- Ki [7]: > 10000 nM
- inhibition [1]: 64%
- Ki [8]: > 10000 nM
- Ki [9]: > 10000 nM
- Ki [10]: 7.5 nM
- Ki [11]: > 10000 nM
- inhibition [2]: 96%
- Ki [12]: > 10000 nM
- Ki [3]: 13.1 nM
- Ki [13]: > 10000 nM
- Ki [14]: > 10000 nM
- Ki [15]: 2790 nM
- Ki [16]: 680 nM

Structure (SMILES): Fc1cccc2c1nc(OCC1CCN(CCCc3ccc(I)cc3)CC1)c1cccnc12
- Ki [4]: 340 nM
- Activity [17]: Active
- Activity (Mus musculus [18]): Active
- Ki [7]: 150 nM
- inhibition [1]: 94%
- Ki [8]: > 10000 nM
- Ki [9]: > 10000 nM
- Activity [19]: Active
- Ki [11]: 810 nM
- inhibition [2]: 100%
- Ki [12]: 1700 nM
- Ki [3]: 2.5 nM
- Activity (Mus musculus [20]): Active
- Ki [13]: > 10000 nM
- Ki [14]: 680 nM
- Ki [15]: 400 nM
- Ki [16]: 410 nM
- Ki [21]: 0.23 nM

Structure (SMILES): CCCN1CCC(COc2nc3ccccc3c3cnccc23)CC1
- inhibition [1]: 50%
- Ki [10]: 403 nM
- inhibition [2]: 100%
- Ki [3]: 22.8 nM

Structure (SMILES): CCCN1CCC(COc2nc3ccccc3c3cc(F)ccc23)CC1
- Ki [3]: 209 nM

Structure (SMILES): CCCN1CCC(COc2nc3cc(Cl)ccc3c3ccccc23)CC1
- inhibition [1]: 0%
- inhibition [2]: 85%

Structure (SMILES): CCCN1CCC(COc2nc3ccccc3c3cc(C)ccc23)CC1
- inhibition [1]: 0%
- inhibition [2]: 28%

Structure (SMILES): CCCN1CCC(COc2nc3ccc(OC)cc3c3ccccc23)CC1
- Ki [3]: 233 nM

Structure (SMILES): CCCN1CCC(COc2nc3c(F)cccc3c3ncccc23)CC1
- pKb [22]: 10.6
- inhibition [1]: 98%
- inhibition [2]: 100%
- Ki [3]: 2.2 nM
- Ki [21]: 0.04 nM

Structure (SMILES): Ic1ccc(CCCN2CCC(COc3nc4ccccc4c4ccccc34)CC2)cc1
- inhibition [1]: 3%
- inhibition [2]: 100%
- Ki [3]: 115 nM

Structure (SMILES): CCCN1CCC(COc2nc3cc(C)ccc3c3ccccc23)CC1
- Ki [3]: 691 nM

Structure (SMILES): CCCN1CCC(COc2nc3ccccc3c3ccc(F)cc23)CC1
- inhibition [1]: 4%
- inhibition [2]: 90%
- Ki [3]: 154 nM

Structure (SMILES): CCCN1CCC(COc2nc3c(I)cccc3c3ccccc23)CC1
- Ki [4]: 162 nM
- Ki [6]: > 10000 nM
- Ki [7]: 153 nM
- inhibition [1]: 0%
- Ki [8]: > 10000 nM
- Ki [9]: > 10000 nM
- Ki [11]: 1020 nM
- inhibition [2]: 100%
- Ki [12]: 5810 nM
- Ki [3]: 13.5 nM
- Ki [13]: > 10000 nM
- Ki [14]: > 10000 nM
- Ki [15]: 772 nM
- Ki [16]: 1310 nM
- Ki [21]: 1.2 nM

Structure (SMILES): CCCN1CCC(COc2nc3ccccc3c3ccc([N+](=O)[O-])cc23)CC1
- inhibition [1]: 0%
- inhibition [2]: 54%
